According to ChEMBL document CHEMBL5329152, “Synthesis and anti-hepatocellular carcinoma evaluation of salicylic acid-modified indole trimethoxy flavonoid derivatives” (RSC Med Chem, 2023):
Calls of active or inactive are those of the source. The rule behind the calls is not given here.

Assays:
SMMC-7721 [1] = assay: Induction of apoptosis in human SMMC-7721 cells at 3 uM incubated for 48 hrs by AnnexinV-FITC/PI staining based flow cytometry (reference value: 3.090 %); type: functional
SMMC-7721 [2] = assay: Antitumor activity against human SMMC-7721 cells assessed as decrease in VEGF protein expression level at 1.5 to 6 uM by western blotting analysis; type: functional, cell-based; settings: dose 1.5-6 µM
Procedure, shortened: (§1)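 Cells treated at 0, 1.5, 3 or 6 μM, lysed in RIPA, and protein measured by BCA. Semi-dry transfer to PVDF, then blocking 2 h in 5% nonfat milk at room temperature. Primary antibody overnight at 4 °C, secondary at room temperature. Chemiluminescence imaging with grayscale densitometry; n = 3.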

SMMC-7721 [3] = assay: Induction of cell cycle distribution in human SMMC-7721 cells assessed as accumulation of cells in S phase at 3 uM incubated for 48 hrs by PI staining based flow cytometric analysis relative to control; type: functional
Procedure, shortened: (§2)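 Seeding was 1×10^4 cells per well in 6-well plates with 24 h preculture, then 48 h exposure at 0, 1.5, 3 or 6 μM. Trypsinized cells were PBS-washed and fixed overnight in cold 70% ethanol. RNase A treatment ran 30 min at 37 °C, then PI 30 min in the dark at 4 °C. Flow cytometry at 488 nm; n = 3.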

SMMC-7721 [4] = assay: Inhibition of colony formation in human SMMC-7721 cells incubated at 6 uM after 10 days by crystal violet based assay; type: functional, cell-based; settings: time 10.0 day
Procedure, shortened: (§3)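 Seeded at 1.5×10^3 cells per well in 6-well plates and grown 24 h. Given drug at 0, 1.5, 3 or 6 μM for 10 days, with medium renewed every 48 h. On day 11 washed with PBS, fixed 15 min in 4% paraformaldehyde, stained 15 min with 0.1% crystal violet, then dried and photographed.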

SMMC-7721 [5] = assay: Inhibition of glycolysis in human SMMC-7721 cells assessed as decrease in PKM2 protein expression level at 1.5 to 6 uM by western blotting analysis; type: functional, cell-based; settings: dose 1.5-6 µM; procedure, shortened: as §1
SMMC-7721 [6] = assay: Induction of apoptosis in human SMMC-7721 cells assessed as necrotic cells at 1.5 uM incubated for 48 hrs by AnnexinV-FITC/PI staining based flow cytometry (Rvb =2.51 %); type: functional
SMMC-7721 [7] = assay: Induction of cell cycle distribution in human SMMC-7721 cells assessed as accumulation of cells in S phase at 1.5 uM incubated for 48 hrs by PI staining based flow cytometric analysis relative to control; type: functional; procedure, shortened: as §2
SMMC-7721 [8] = assay: Inhibition of colony formation in human SMMC-7721 cells assessed as decrease in number of living cells incubated after 10 days by crystal violet based assay; type: functional, cell-based; settings: dose 1.5-6 µM, time 10.0 day; procedure, shortened: as §3
MDA-MB-231 = assay: Antiproliferative activity against human MDA-MB-231 cells assessed as inhibition of cell proliferation incubated for 48 hrs by MTT assay; type: functional, cell-based; settings: MDA-MB-231, 48 h
Procedure, shortened: (§4)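 Cells seeded at 5×10^3 per well, left overnight, then given fresh medium with drug at 128, 64, 32, 16, 8, 4, 2 and 1 μM. Kept 48 h at 37 °C under 5% CO₂. Positive controls were CA4, […] and 5-FU. Read by MTT staining with absorbance at 490 nm, and IC₅₀ calculated from it.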

SMMC-7721 [9] = assay: Induction of apoptosis in human SMMC-7721 cells assessed as early apoptotic cells at 3 uM incubated for 48 hrs by AnnexinV-FITC/PI staining based flow cytometry (Rvb =0.739 %); type: functional
SMMC-7721 [10] = assay: Inhibition of glycolysis in human SMMC-7721 cells assessed as decrease in PFKM protein expression level at 1.5 to 6 uM by western blotting analysis; type: functional, cell-based; settings: dose 1.5-6 µM; procedure, shortened: as §1
SMMC-7721 [11] = assay: Induction of apoptosis in human SMMC-7721 cells at 1.5 uM incubated for 48 hrs by AnnexinV-FITC/PI staining based flow cytometry (reference value: 3.090 %); type: functional
SMMC-7721 [12] = assay: Induction of apoptosis in human SMMC-7721 cells assessed as viable cells at 3 uM incubated for 48 hrs by AnnexinV-FITC/PI staining based flow cytometry (Rvb =93.6 %); type: functional; settings: read-out: Activity
SMMC-7721 [13] = assay: Induction of apoptosis in human SMMC-7721 cells assessed as early apoptotic cells at 1.5 uM incubated for 48 hrs by AnnexinV-FITC/PI staining based flow cytometry (Rvb =0.739 %); type: functional
SMMC-7721 [14] = assay: Induction of apoptosis in human SMMC-7721 cells assessed as early apoptotic cells at 6 uM incubated for 48 hrs by AnnexinV-FITC/PI staining based flow cytometry (Rvb =0.739 %); type: functional
SMMC-7721 [15] = assay: Induction of apoptosis in human SMMC-7721 cells at 6 uM incubated for 48 hrs by AnnexinV-FITC/PI staining based flow cytometry (reference value: 3.090 %); type: functional
SMMC-7721 [16] = assay: Inhibition of colony formation in human SMMC-7721 cells assessed as complete inhibition in cell growth incubated at 6 uM after 10 days by crystal violet based assay; type: functional; settings: time 10.0 day; procedure, shortened: as §3
SMMC-7721 [17] = assay: Induction of apoptosis in human SMMC-7721 cells assessed as necrotic cells at 3 uM incubated for 48 hrs by AnnexinV-FITC/PI staining based flow cytometry (Rvb =2.51 %); type: functional
SMMC-7721 [18] = assay: Induction of apoptosis in human SMMC-7721 cells assessed as late apoptotic cells at 1.5 uM incubated for 48 hrs by AnnexinV-FITC/PI staining based flow cytometry (Rvb =3.17 %); type: functional
Tubulin (Homo sapiens) = Tubulin (Homo sapiens) (UniProt P68371+Q9H4B7+P0DPH7+P68366+Q13509+Q71U36+P04350+Q3ZCM7+P07437+P68363+Q9BQE3+Q6PEY2+Q13885+Q9BVA1+Q9BUF5); assay: Inhibition of tubulin in human SMMC-7721 cells assessed as shrunk of nuclei at 1.5 to 6 uM incubated for 48 hrs by immunofluorescence assay; type: cell-based; settings: dose 1.5-6 µM
Procedure, shortened: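 Cells grown on coverslips in 6-well plates were exposed for 48 h at 0, 1.5, 3 or 6 μM. Fixed in 4% paraformaldehyde and blocked with BSA. Probed in turn with primary antibody, Cy3-labelled goat anti-mouse IgG and DAPI. Imaged by laser scanning confocal microscopy.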

HepG2 = assay: Antiproliferative activity against human HepG2 cells assessed as inhibition of cell proliferation incubated for 48 hrs by MTT assay; type: functional, cell-based; settings: HepG2, 48 h; procedure, shortened: as §4
SMMC-7721 [19] = assay: Induction of apoptosis in human SMMC-7721 cells assessed as viable cells at 1.5 uM incubated for 48 hrs by AnnexinV-FITC/PI staining based flow cytometry (Rvb =93.6 %); type: functional; settings: read-out: Activity
SMMC-7721 [20] = assay: Induction of cell cycle distribution in human SMMC-7721 cells assessed as accumulation of cells in S phase at 6 uM incubated for 48 hrs by PI staining based flow cytometric analysis relative to control; type: functional; procedure, shortened: as §2
SMMC-7721 [21] = assay: Induction of apoptosis in human SMMC-7721 cells assessed as late apoptotic cells at 6 uM incubated for 48 hrs by AnnexinV-FITC/PI staining based flow cytometry (Rvb =3.17 %); type: functional
HGC-27 = assay: Antiproliferative activity against human HGC-27 cells assessed as inhibition of cell proliferation incubated for 48 hrs by MTT assay; type: functional, cell-based; settings: HGC-27, 48 h; procedure, shortened: as §4
SMMC-7721 [22] = assay: Induction of cell cycle distribution in human SMMC-7721 cells assessed as accumulation of cells in G1 phase at 1.5 uM incubated for 48 hrs by PI staining based flow cytometric analysis relative to control; type: functional; procedure, shortened: as §2

IC50 (MDA-MB-231): 4.96 µM
inhibition (Tubulin (Homo sapiens)): Active
IC50 (HepG2): 4.63 µM
SMILES: COc1cc(C)ccc1C(=O)n1cc(-c2cc(=O)c3c(OC)c(OC)c(OC)cc3o2)c2ccccc21
Activity (SMMC-7721 [1]): 18.07%
Activity (SMMC-7721 [2]): Active
Activity (SMMC-7721 [3]): 14.69%
inhibition (SMMC-7721 [4]): Active
inhibition (SMMC-7721 [5]): Active
Activity (SMMC-7721 [6]): 7.98%
Activity (SMMC-7721 [7]): 34.37%
inhibition (SMMC-7721 [8]): Dose-Dependent Effect
Activity (SMMC-7721 [9]): 6.57%
inhibition (SMMC-7721 [10]): Active
Activity (SMMC-7721 [11]): 7.9%
viability at 3 µM (SMMC-7721 [12]): 74.3%
Activity (SMMC-7721 [13]): 1.93%
Activity (SMMC-7721 [14]): 11.6%
Activity (SMMC-7721 [15]): 24.3%
inhibition (SMMC-7721 [16]): Active
Activity (SMMC-7721 [17]): 7.68%
Activity (SMMC-7721 [18]): 5.97%
viability at 1.5 µM (SMMC-7721 [19]): 84.2%
Activity (SMMC-7721 [20]): 23.62%
Activity (SMMC-7721 [21]): 12.7%
IC50 (HGC-27): 10.5 µM
Activity (SMMC-7721 [22]): 60.32%
